System: U2OS
Test: Multiplex assay against U2OS
Assay type: toxicity, cell-based
Conditions: human
Procedure, shortened: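 At seeding, live cells were stained with Hoechst33342, BioTracker Green Microtubule Cytoskeleton Dye, MitoTracker Red and Annexin V Alexa Fluor 680. After compound addition they were imaged on a CQ1 microscope at 37°C and 5% CO2, and CellPathfinder machine-learning gating sorted them into Hoechst high-intensity objects or normal cells, with normal cells further split into healthy, pyknosed or fragmented nuclei and pyknosed cells into mitotic or apoptotic. Tubulin, mitochondrial-mass and membrane-permeability phenotypes are given as per cents of cells with healthy nuclei.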

[1] = 12 h, 1 µM, compound concentration 1 uM, replicate 1
[2] = 12 h, 1 µM, compound concentration 1 uM, replicate 2
[3] = 12 h, 10 µM, compound concentration 10 uM, replicate 1
[4] = 12 h, 10 µM, compound concentration 10 uM, replicate 2
[5] = 24 h, 1 µM, compound concentration 1 uM, replicate 1
[6] = 24 h, 1 µM, compound concentration 1 uM, replicate 2
[7] = 24 h, 10 µM, compound concentration 10 uM, replicate 1
[8] = 24 h, 10 µM, compound concentration 10 uM, replicate 2
[9] = 48 h, 1 µM, compound concentration 1 uM, replicate 1
[10] = 48 h, 1 µM, compound concentration 1 uM, replicate 2
[11] = 48 h, 10 µM, compound concentration 10 uM, replicate 1
[12] = 48 h, 10 µM, compound concentration 10 uM, replicate 2

CCn1c(=O)c(-c2ccc(-c3cncs3)cc2Cl)cc2cnc(Nc3ccc(N4CCN(C)CC4)cc3)nc21
Population Apoptotic (%) [1]: 57%
Population Fragmented Nuclei (%) [1]: 11%
Population Healthy Nuclei (%) [1]: 77%
Population Hoechst High Intensity Objects (%) [1]: 7%
Population Membrane Permeable-Phenotype (%) [1]: 11%
Population Mitochondria Different-Phenotype (%) [1]: 11%
Population Mitotic Cells (%) [1]: 42%
Population Normal (%) [1]: 92%
Population Pyknosed Nuclei (%) [1]: 11%
Population Tubulin-Different-Phenotype (%) [1]: 7%
Total Cell Count [1]: 162
Population Apoptotic (%) [2]: 75%
Population Fragmented Nuclei (%) [2]: 9%
Population Healthy Nuclei (%) [2]: 78%
Population Membrane Permeable-Phenotype (%) [2]: 3%
Population Mitochondria Different-Phenotype (%) [2]: 17%
Population Mitotic Cells (%) [2]: 25%
Population Tubulin-Different-Phenotype (%) [2]: 19%
Total Cell Count [2]: 76
Population Apoptotic (%) [3]: 84%
Population Fragmented Nuclei (%) [3]: 40%
Population Healthy Nuclei (%) [3]: 5%
Population Hoechst High Intensity Objects (%) [3]: 77%
Population Membrane Permeable-Phenotype (%) [3]: 38%
Population Mitochondria Different-Phenotype (%) [3]: 53%
Population Mitotic Cells (%) [3]: 15%
Population Normal (%) [3]: 22%
Population Pyknosed Nuclei (%) [3]: 54%
Population Tubulin-Different-Phenotype (%) [3]: 84%
Total Cell Count [3]: 177
Population Apoptotic (%) [4]: 11%
Population Fragmented Nuclei (%) [4]: 8%
Population Healthy Nuclei (%) [4]: 79%
Population Hoechst High Intensity Objects (%) [4]: 4%
Population Membrane Permeable-Phenotype (%) [4]: 5%
Population Mitochondria Different-Phenotype (%) [4]: 29%
Population Mitotic Cells (%) [4]: 88%
Population Normal (%) [4]: 96%
Population Pyknosed Nuclei (%) [4]: 12%
Population Tubulin-Different-Phenotype (%) [4]: 15%
Total Cell Count [4]: 77
Population Apoptotic (%) [5]: 38%
Population Fragmented Nuclei (%) [5]: 10%
Population Healthy Nuclei (%) [5]: 78%
Population Hoechst High Intensity Objects (%) [5]: 4%
Population Membrane Permeable-Phenotype (%) [5]: 6%
Population Mitochondria Different-Phenotype (%) [5]: 6%
Population Mitotic Cells (%) [5]: 61%
Population Normal (%) [5]: 95%
Population Pyknosed Nuclei (%) [5]: 10%
Population Tubulin-Different-Phenotype (%) [5]: 7%
Total Cell Count [5]: 161
Population Apoptotic (%) [6]: 46%
Population Fragmented Nuclei (%) [6]: 15%
Population Healthy Nuclei (%) [6]: 68%
Population Membrane Permeable-Phenotype (%) [6]: 1%
Population Mitochondria Different-Phenotype (%) [6]: 5%
Population Mitotic Cells (%) [6]: 53%
Population Pyknosed Nuclei (%) [6]: 16%
Population Tubulin-Different-Phenotype (%) [6]: 20%
Total Cell Count [6]: 74
Population Apoptotic (%) [7]: 97%
Population Fragmented Nuclei (%) [7]: 30%
Population Healthy Nuclei (%) [7]: 0%
Population Hoechst High Intensity Objects (%) [7]: 78%
Population Membrane Permeable-Phenotype (%) [7]: 100%
Population Mitochondria Different-Phenotype (%) [7]: 100%
Population Mitotic Cells (%) [7]: 2%
Population Normal (%) [7]: 21%
Population Pyknosed Nuclei (%) [7]: 69%
Population Tubulin-Different-Phenotype (%) [7]: 100%
Total Cell Count [7]: 212
Population Apoptotic (%) [8]: 27%
Population Fragmented Nuclei (%) [8]: 14%
Population Healthy Nuclei (%) [8]: 71%
Population Hoechst High Intensity Objects (%) [8]: 3%
Population Membrane Permeable-Phenotype (%) [8]: 7%
Population Mitochondria Different-Phenotype (%) [8]: 23%
Population Mitotic Cells (%) [8]: 72%
Population Normal (%) [8]: 96%
Population Pyknosed Nuclei (%) [8]: 14%
Population Tubulin-Different-Phenotype (%) [8]: 8%
Total Cell Count [8]: 83
Population Apoptotic (%) [9]: 60%
Population Fragmented Nuclei (%) [9]: 6%
Population Healthy Nuclei (%) [9]: 85%
Population Hoechst High Intensity Objects (%) [9]: 3%
Population Membrane Permeable-Phenotype (%) [9]: 3%
Population Mitochondria Different-Phenotype (%) [9]: 9%
Population Mitotic Cells (%) [9]: 40%
Population Normal (%) [9]: 96%
Population Pyknosed Nuclei (%) [9]: 8%
Population Tubulin-Different-Phenotype (%) [9]: 9%
Total Cell Count [9]: 186
Population Apoptotic (%) [10]: 50%
Population Fragmented Nuclei (%) [10]: 8%
Population Healthy Nuclei (%) [10]: 79%
Population Hoechst High Intensity Objects (%) [10]: 8%
Population Membrane Permeable-Phenotype (%) [10]: 7%
Population Mitochondria Different-Phenotype (%) [10]: 20%
Population Mitotic Cells (%) [10]: 50%
Population Normal (%) [10]: 92%
Population Pyknosed Nuclei (%) [10]: 12%
Population Tubulin-Different-Phenotype (%) [10]: 23%
Total Cell Count [10]: 105
Population Apoptotic (%) [11]: 93%
Population Fragmented Nuclei (%) [11]: 31%
Population Healthy Nuclei (%) [11]: 0%
Population Hoechst High Intensity Objects (%) [11]: 80%
Population Membrane Permeable-Phenotype (%) [11]: 25%
Population Mitochondria Different-Phenotype (%) [11]: 25%
Population Mitotic Cells (%) [11]: 6%
Population Normal (%) [11]: 19%
Population Pyknosed Nuclei (%) [11]: 67%
Population Tubulin-Different-Phenotype (%) [11]: 50%
Total Cell Count [11]: 321
Population Apoptotic (%) [12]: 57%
Population Fragmented Nuclei (%) [12]: 16%
Population Healthy Nuclei (%) [12]: 70%
Population Hoechst High Intensity Objects (%) [12]: 3%
Population Membrane Permeable-Phenotype (%) [12]: 16%
Population Mitochondria Different-Phenotype (%) [12]: 24%
Population Mitotic Cells (%) [12]: 42%
Population Normal (%) [12]: 96%
Population Pyknosed Nuclei (%) [12]: 13%
Population Tubulin-Different-Phenotype (%) [12]: 18%
Total Cell Count [12]: 125

Reference: ChEMBL document CHEMBL4689842, “EUbOPEN Chemogenomics Library wave 1” (2021)
